Peptide text beside a SMILES is read from it.
How the values were obtained:
[1] = pA2 value, a dose-response plot was obtained by determining the response when the concentration of glucagon was varied while the concentration was kept same.
Glucagon receptor [2] = target: T1, Glucagon receptor (Rattus norvegicus, UniProt P30082); assay: Compound was evaluated for its ability to displace radiolabeled glucagon (inactive up to 100 uM)
Glucagon receptor [3] = target: T1, Glucagon receptor; assay: IC50 value was expressed for inhibition of [125]glucagon specific binding.
Method in brief: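 Incubation 10 min at 30 °C, then ice cooling and filtration on 0.45 μm cellulose acetate, gamma counting. Nonspecific binding taken with 1024 nM unlabeled peptide and subtracted. Read as % inhibition of specific binding. Triplicates, repeated twice.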

T1 sequence (P30082 whole entry): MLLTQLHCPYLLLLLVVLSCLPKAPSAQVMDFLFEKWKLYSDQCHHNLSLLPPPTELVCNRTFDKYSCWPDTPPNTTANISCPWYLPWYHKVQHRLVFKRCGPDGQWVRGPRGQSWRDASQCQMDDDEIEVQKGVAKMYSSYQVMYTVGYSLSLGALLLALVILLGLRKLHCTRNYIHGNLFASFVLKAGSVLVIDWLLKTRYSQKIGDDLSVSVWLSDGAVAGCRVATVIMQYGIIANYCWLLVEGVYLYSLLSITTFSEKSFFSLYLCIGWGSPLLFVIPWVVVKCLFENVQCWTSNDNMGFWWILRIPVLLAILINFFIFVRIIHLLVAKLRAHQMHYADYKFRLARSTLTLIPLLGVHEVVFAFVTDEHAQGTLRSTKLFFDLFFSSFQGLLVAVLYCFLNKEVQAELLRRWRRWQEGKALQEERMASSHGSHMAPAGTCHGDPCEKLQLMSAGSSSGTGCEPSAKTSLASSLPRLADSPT

Work on CSCC[C@H](NC(=O)[C@H](CC(C)C)NC(=O)[C@H](Cc1c[nH]c2ccccc12)NC(=O)[C@H](CCC(N)=O)NC(=O)[C@@H](NC(=O)[C@H](Cc1ccccc1)NC(=O)[C@H](CC(=O)O)NC(=O)[C@H](CCC(N)=O)NC(=O)[C@H](C)NC(=O)[C@H](CCCN=C(N)N)NC(=O)[C@H](CCCN=C(N)N)NC(=O)[C@H](CO)NC(=O)[C@H](CC(=O)O)NC(=O)[C@H](CC(C)C)NC(=O)[C@H](Cc1ccc(O)cc1)NC(=O)[C@H](CCCCN=C(N)N)NC(=O)[C@H](CO)NC(=O)[C@H](Cc1ccc(O)cc1)NC(=O)[C@H](CC(=O)O)NC(=O)[C@H](CO)NC(=O)[C@@H](NC(=O)[C@H](Cc1ccccc1)NC(=O)[C@@H](NC(=O)CNC(=O)[C@H](CCC(N)=O)NC(=O)[C@H](CO)NC(=O)[C@H](Cc1c[nH]cn1)Nc1c([N+](=O)[O-])cc([N+](=O)[O-])cc1[N+](=O)[O-])[C@@H](C)O)[C@@H](C)O)C(C)C)C(=O)N[C@@H](CC(N)=O)C(=O)N[C@H](C(=O)O)[C@@H](C)O yielded a pA2 [1] of 8.16 and an IC50 (Glucagon receptor [2]) of 15 nM.
CSCC[C@H](NC(=O)[C@H](CC(C)C)NC(=O)[C@H](Cc1c[nH]c2ccccc12)NC(=O)[C@H](CCC(N)=O)NC(=O)[C@@H](NC(=O)[C@H](Cc1ccccc1)NC(=O)[C@H](CC(=O)O)NC(=O)[C@H](CCC(N)=O)NC(=O)[C@H](C)NC(=O)[C@H](CCCN=C(N)N)NC(=O)[C@H](CCCN=C(N)N)NC(=O)[C@H](CO)NC(=O)[C@H](CC(=O)O)NC(=O)[C@H](CC(C)C)NC(=O)[C@H](Cc1ccc2ccccc2c1)NC(=O)[C@H](CCCCN)NC(=O)[C@H](CO)NC(=O)[C@H](Cc1ccc(O)cc1)NC(=O)CCCc1ccccc1)C(C)C)C(=O)N[C@@H](CC(N)=O)C(=O)N[C@H](C(N)=O)[C@@H](C)O (HELM PEPTIDE1{[O=C(CCCc1ccccc1)[*:2]].Y.S.K.[O=C([C@H](Cc1ccc2ccccc2c1)N[*:1])[*:2]].L.D.S.R.R.A.Q.D.F.V.Q.W.L.M.N.T.[am]}$$$$V2.0) showed a pA2 [1] of 6.7 and an IC50 (Glucagon receptor [3]) of 781 nM.

From ChEMBL document CHEMBL1134405 (J Med Chem, 2001)
